Experiment: Toxicity liver stage against HepG2, at 10uM
Assay type: cell-based
Parameters: test concentration 10 uM, cell line HepG2-A16-CD81EGFP
Conditions: human, HepG2-A16-CD81EGFP cells; read-out: INHIBITION
How it was run: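 Uninfected HepG2-A16-CD81EGFP cells, 3 × 10^3 per well, 1536-well, plated on prespotted compound at 10 μM final, parasite-free screening media added to match infected plates; puromycin 10 μM positive, DMSO 0.5% negative; run in parallel with 48 h PbLuc assay at 37 °C, 5% CO2; viability by CellTiter-Glo luminescence, normalized to controls.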

| SMILES | cytotoxicity at 10 µM |
| --- | --- |
| Cn1ccnc1CN1CCOC[C@H]1c1nc(C(C)(C)C)co1 | -4.13% |
| CC[C@H]1CN(C(=O)c2cccnc2)CC[C@H]1CC(=O)NCCOC | 5.26% |
| c1cc(-c2noc([C@@H]3Cc4nc[nH]c4CN3)n2)ccn1 | -0.873% |
| CC1CCN(c2ccc(NC(=O)CCn3cccn3)cc2)CC1 | -10.6% |
| O=C(CCc1nc2ccccc2[nH]1)Nc1ccc2c(c1)OCC(=O)N2 | 17.9% |
| O=C(Nc1nnn[nH]1)c1cc(-c2ccc(Br)s2)n[nH]1 | -2.71% |
| Cc1nc(N2CCOCC2)nc(C)c1NS(=O)(=O)c1ccccc1 | -1.44% |
| COc1ncc(NS(=O)(=O)c2ccc(F)c(F)c2)c(OC)n1 | -7.76% |
| CCN(C)C(=O)c1cc(-c2ccn(C(C)C)n2)n2ccccc12 | -4.35% |
| CCS(=O)(=O)N1Cc2ncn(CC3CC3)c2C(COC)C1 (stereo unspecified) | 8.83% |
| COCC1CN(C(=O)c2ccccn2)Cc2nccn2C1 (stereo unspecified) | 8.62% |
| Cc1cccc(COC2COC3(CCN(Cc4ccoc4)CC3)C2)n1 (stereo unspecified) | -0.211% |
| Cc1cccc(C(=O)N2CCn3cnc(COCC4CC4)c3C2)n1 | 6.85% |
| CC(C)NC(=O)C(C)NC(=O)N1CCN(c2ccc(Cl)cc2)CC1 (stereo unspecified) | -3.6% |
| O=C(O)Cn1nc(C2CC2)c2c(-c3cccs3)ccnc21 | -11.6% |
| COc1ccc(CC(=O)N2CCN(Cc3ccco3)C[C@@H]2C)cc1OC | 3.88% |
| CC(=O)N1CCC1c1cc(NC2CCOCC2)nc(C)n1 (stereo unspecified) | 1.79% |
| Cc1cc(C)nc(Nc2cc(C)nc(C3CCN(C(C)C)C3)n2)n1 (stereo unspecified) | 3.06% |
| Cc1cc(N2CCCC2c2cnccn2)ncn1 (stereo unspecified) | 2.44% |
| CC1CCC(N2CCC(NS(=O)(=O)CCCF)CC2)CC1 (stereo unspecified) | 1.2% |
| COCc1nnc(-c2cccc(C(=O)OC(C)C)c2)o1 | -21.8% |
| CCOC(=O)N(C)CC(=O)NCCc1coc(-c2ccc(C)cc2)n1 | -13.9% |
| COc1cccc(CNC2CCc3ccc(C)cc32)n1 (stereo unspecified) | 4.37% |

| SMILES | cytotoxicity at 10 µM |
| --- | --- |
| O=C1CCN(C(=O)NCc2ccccc2Oc2ccccc2)CCN1 | 6.03% |
| Cc1cc(C)nc(NC2CCC(=O)N(C)C2)n1 (stereo unspecified) | -4.83% |
| CC(NC(=O)NCC(F)(F)F)c1nncn1C (stereo unspecified) | -1.63% |
| COCc1noc(C2(c3ccc(F)cc3)CC2)n1 | -2.93% |
| O=C(NS(=O)(=O)Cc1ccc(F)cc1)C1CCc2ccccc21 (stereo unspecified) | -13.1% |
| COc1cc(C(C)=O)ccc1SCC(=O)Nc1cccc(C)n1 | 15.1% |
| CCN(Cc1cccc(-c2ccncc2)c1)S(N)(=O)=O | -12.6% |
| Cc1cc(=O)n(C)cc1NC(=O)Cc1ccc(C(F)(F)F)cc1 | -14% |
| COCc1cccc(CNC(=O)CNc2ccccc2C(C)=O)c1 | 0.529% |
| Cn1c(N)nnc1SCc1ccc(Cl)cc1Br | 1.48% |
| Cc1nc(C2CN(Cc3ccc(F)cc3Br)CCO2)no1 (stereo unspecified) | -4.75% |
| O=C(CNC(=O)C1CC1)NCC1CCCC1 | 2.12% |
| CC(C)CCOc1ccc(C(C)NC(=O)Cn2cccnc2=O)cc1 (stereo unspecified) | -4.24% |
| CC1CCCN(C(=O)c2csc(S(N)(=O)=O)c2)CC1 (stereo unspecified) | 1.52% |
| COCc1nc2cc(NCc3ccc(C)o3)ccc2o1 | -9.41% |
| COCCN1CCN(C(C)C(=O)Nc2ccnn2C(C)C)CC1 (stereo unspecified) | -8.83% |
| Cc1cc(CN2CCN(C(=O)CCc3cccc(F)c3F)CC2)on1 | -6.16% |
| Cc1cc(CNC2CCCN(c3cccnn3)C2)no1 (stereo unspecified) | -15% |
| Cc1nn(C(C)C)c(C)c1NC(=O)c1ccccc1 | -11.7% |
| CC(=O)N1CCC(n2nccc2-c2cnc(N(C)CCO)nc2)CC1 | 5.47% |
| CC1=C(C(=O)N(C)Cc2noc3c2CCCC3)C(C)NC(=O)N1 (stereo unspecified) | -0.844% |
| CSCCC(O)C(=O)N1CCN(Cc2cccc(Cl)c2)CC1 (stereo unspecified) | 6.48% |
| CCN(Cc1cc(F)c(OC)c(Cl)c1)Cc1nc(COC)no1 | 3.98% |

| SMILES | cytotoxicity at 10 µM |
| --- | --- |
| Cc1cccc(-n2nc(CC(C)C)nc2CCC(=O)N(C)C)c1 | -9.61% |
| Cc1cc2occ(CC(=O)N3CCC(O)(CN(C)C)C3)c2cc1Cl (stereo unspecified) | -6.55% |
| COCCN(C)C[C@H]1C[C@H](CO)CN(C(=O)c2ccn(C)c(=O)c2)C1 | -2.75% |
| CCCc1nnc(N2CCN(c3cccc(OC)c3)C(=O)C2)o1 | 9.52% |
| Cc1cc(C(=O)N2CCc3c(ncnc3N3CCOCC3)C2)[nH]n1 | -5.92% |
| Cc1n[nH]c(C)c1CCC(=O)N(C)Cc1cn[nH]c1-c1ccc(F)cc1 | 7.86% |
| COCCN1CCc2onc(C(c3ccccc3)c3ccccc3)c2C1 | -7.35% |
| N#Cc1c(N)nc2c(c1-c1c[nH]nc1C1CCCCC1)COCC2 | 6.75% |
| COc1cc(N2CCC(c3nccn3Cc3ccccc3)CC2)ncn1 | 5.44% |
| C=C(C)COc1ccccc1NC(=O)N1CCOCC(CO)C1 (stereo unspecified) | -1.57% |
| COc1cc(C(=O)N2Cc3cnc(C(C)(C)C)nc3C2)ccn1 | 2.03% |
| Cc1cc(N2CCCC(O)(CN(C)C)C2)c2cc3c(cc2n1)OCO3 (stereo unspecified) | 0.935% |
| Cc1nc(O)cc(C2CCN(C(=O)c3ccsc3)CC2)n1 | -4.97% |
| Cc1cc2[nH]c(=O)oc2cc1S(=O)(=O)N1CCCC(N(C)C)CC1 (stereo unspecified) | 0.74% |
| Cc1cc2c(c(-c3c[nH]c(C)n3)c1)OC(CN)C2 (stereo unspecified) | 4.24% |
| Cc1cccc(C(C(=O)N2CC(c3ccncc3)C2)N(C)C)c1 (stereo unspecified) | -8.29% |
| COCCC1CCN([C@@H]2c3ccccc3C3(CCNCC3)[C@H]2O)CC1 | 1.35% |
| CSc1ccccc1C(=O)Nc1ccc(OC2CCN(C)CC2)cc1 | 3.39% |
| CCOc1cccc(C2CC(=O)NCc3nc(N(C)C)sc32)c1 (stereo unspecified) | -10.9% |
| CC(C)Oc1cc(N2C[C@@H](C)O[C@@H](C)C2)nc(N)n1 | -9.15% |
| Cc1nc(N2CCN(C(=O)C(C)(C)C)CC2)cc(-n2cnc(C)c2C)n1 | -23.2% |
| O=C(O)Cc1nc2nccc(-c3ccc(F)cc3)n2n1 | -1.53% |
| Cc1nc(C(=O)N2CCC(Cc3cnc4[nH]ccc4c3)C2)co1 (stereo unspecified) | 9.36% |

| SMILES | cytotoxicity at 10 µM |
| --- | --- |
| CCn1cc(CN2CCCN(C(=O)CCc3cccs3)CC2)cn1 | -6.99% |
| O=C(c1ccc2cc[nH]c2c1)N1CCC(Nc2cccnn2)CC1 | -5.06% |
| NS(=O)(=O)Cc1ccc(CNc2cncc(-n3cccn3)n2)cc1 | 6.1% |
| Cc1cnn(CC2CCCCN2C(=O)c2c(C)noc2C)c1 (stereo unspecified) | -7.26% |
| CC1CCCN(CCNC(=O)c2scnc2Cl)C1 (stereo unspecified) | -6.06% |
| COCCN1CCC(CNC(=O)C2(c3cccc(C)c3)CC2)C1 (stereo unspecified) | -4.28% |
| Fc1cc(CN2CCCC2Cn2cncn2)c2ncccc2c1 (stereo unspecified) | -14.1% |
| CC1CN(Cc2ccc(C#N)cc2F)CCN1Cc1nccn1C (stereo unspecified) | -4.66% |
| CC(=O)N(Cc1ncc(C)o1)C1CCN(Cc2nccn2C)C1 (stereo unspecified) | 6.57% |
| Cc1cnn(CC2CN(Cc3nnc(C4CC4)n3C)CCO2)c1 (stereo unspecified) | -2.72% |
| O=C(N1CCCC(n2cncn2)C1)C1(c2cccc(F)c2)CCCC1 (stereo unspecified) | 3.39% |
| CC(OCC1CC1)C(=O)N1CCCN(Cc2cscn2)CC1 (stereo unspecified) | -5.16% |
| COc1ncccc1CNCc1c(C)nn(C)c1N(C)C | -7.62% |
| CN(CCc1ccccc1)Cc1nc2c(cnn2C)c(=O)[nH]1 | -3.18% |
| c1ccc(-c2cc(CN3CCCC(Cn4cncn4)C3)on2)cc1 (stereo unspecified) | -15.9% |
| Cc1ccc(N2CCCC(NCc3ccc(-n4ccnc4)cc3)C2)nn1 (stereo unspecified) | -8.44% |
| Cc1ccn2ncc(C(=O)N3CCCC(n4nc(C)nc4C)C3)c2n1 (stereo unspecified) | -13.6% |
| CCC(C)C(=O)NCc1cccc(N2CCCCC2=O)c1 (stereo unspecified) | -6.93% |
| Cc1nc(CC(=O)N2CCC(Nc3cccnn3)CC2)cs1 | -9.45% |
| CCc1csc(C2CCCN(C(=O)c3ccc(OC)nn3)C2)n1 (stereo unspecified) | -8.8% |
| OCCN1CCN(Cc2coc(-c3ccc(Cl)cc3)n2)CC1 | -13.6% |
| CN1CCOC(CN(C(=O)Cc2ccccc2F)c2nccs2)C1 (stereo unspecified) | -11.7% |
| CCC(CC)C(O)CNC(=O)Nc1cc(C)nn1C (stereo unspecified) | -11% |

| SMILES | cytotoxicity at 10 µM |
| --- | --- |
| Cc1nc(CNC(=O)NCC(O)c2ccc(F)cc2F)cs1 (stereo unspecified) | 6.5% |
| c1ccc2cc(OCCN3CCn4c(nnc4C4CC4)C3)ccc2c1 | 5.49% |
| O=C(Nc1ccccc1F)N1CCN(Cc2noc(C3CC3)n2)CC1 | -0.144% |
| COc1cc(C(=O)N2CCC(c3n[nH]c(C4CC4)n3)CC2)ccc1C | 3.37% |
| CN(Cc1nc(N)c2ccccc2n1)CC1CCCN1c1cccnn1 (stereo unspecified) | -1.4% |
| Cc1nnc(N2CCO[C@H]3[C@@H](OCc4ccccn4)CC[C@@H]32)s1 | 12.2% |
| CC(=O)N1CCc2cc(C(=O)O)c(-c3ccsc3)nc2CC1 | 13.8% |
| Cn1nc(CN2CCCC2)c2c1CN(CC1CC1)CC2 | -3.27% |
| O=C([C@H]1COC[C@H]2CN(CC3CCCC3)C[C@H]21)N1CCOCC1 | 20.5% |
| Cc1cccc(CN2C[C@H](NS(C)(=O)=O)[C@@H]3OCCC[C@@H]32)n1 | -0.179% |
| O=C(N[C@@H]1CN[C@@H]2CCCO[C@@H]21)c1cscn1 | -8.69% |
| CN(C)C(=O)N1CCC2(CCCN(c3ncccn3)C2)C1 (stereo unspecified) | 4.82% |
| c1csc(CN2CCOCC3(CCN(C4CCOCC4)C3)C2)c1 (stereo unspecified) | -0.608% |
| Cn1cc(CN2C[C@@H]3CCCO[C@@H]3[C@H](NC(=O)CC3CC3)C2)cn1 | -0.00726% |
| O=C(O)c1c(NC2CCC2)ncc2c1CCN(C1CCOC1)C2 (stereo unspecified) | 11.4% |
| O=C(NCc1ccco1)[C@@]12CCO[C@@H]1CCN(CC1CCOCC1)C2 | 6.06% |
| N#CC1Sc2nnc(-c3ccccc3F)n2N=C1N (stereo unspecified) | -0.634% |
| CC(C)Cn1c(=O)[nH]c2cn(-c3ccc(F)cc3)c(=O)n21 | 8.2% |
| CC(=O)Nc1c(C)noc1C=Cc1ccc(C)c(S(=O)(=O)NC2CC2)c1 | 0.905% |

From ChEMBL document CHEMBL4513216, “Probing the Open Global Health Chemical Diversity Library for Multistage-Active Starting Points for Next-Generation Antimalarials” (ACS Infect Dis, 2020)
